Measurements: article PMC11770135 (Journal of Pesticide Science, 2024)

Assays:
[1] = tested on: cytochrome b hemes of complex III; experiment: Reduction of cytochrome b hemes in housefly mitochondria; type: biochemical, housefly (Musca domestica); conditions: myxothiazol 8 µM with FloMet 5 µM or antimycin A 2 µM
Summary of the method: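 Housefly mitochondria at 0.8 mg/mL were held in 150 mM KCl, 2.5 mM MgCl₂, 1 µM rotenone, 0.2 µM SF6847, 2.0 mM KCN and 30 mM KPi (pH 7.4) at 30°C, and equilibrated with inhibitor(s) for 4 min. Reduction was started with succinate and recorded in dual-wavelength mode. Full reduction was set with excess sodium dithionite.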

Qi site of complex III = molecular target: T1, Qi site of complex III (Lucilia sericata, UniProt A7DT80); experiment: MS-based competition binding, Qi site; parameters: species or system green bottle fly (Lucilia sericata); conditions: reporter ligand FloMet 15 nM; two independent experiments
T1 sequence (A7DT80 1-378): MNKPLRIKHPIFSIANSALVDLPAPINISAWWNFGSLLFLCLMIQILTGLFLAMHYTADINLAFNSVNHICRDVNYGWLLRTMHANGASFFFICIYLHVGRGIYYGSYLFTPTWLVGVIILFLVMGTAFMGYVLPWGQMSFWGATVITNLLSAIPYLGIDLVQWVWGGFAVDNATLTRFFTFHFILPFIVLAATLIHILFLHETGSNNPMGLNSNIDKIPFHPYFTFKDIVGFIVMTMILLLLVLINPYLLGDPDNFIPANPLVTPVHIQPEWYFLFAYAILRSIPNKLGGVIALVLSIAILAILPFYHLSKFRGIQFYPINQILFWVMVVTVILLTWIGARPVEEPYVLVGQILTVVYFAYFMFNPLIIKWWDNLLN
Summary of the method: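 20–40 µg particles were incubated with reporter and competitor for 1 hr at room temperature in 50 mM Tris-HCl, 120 mM NaCl, 0.1 mM EDTA (pH 7.4) with bacitracin and undecyl maltoside. Bound ligand was filtered, acetonitrile-extracted and quantified by LC-ESI-MS/MS. Ki came from a one-site LogKi fit.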

[2] = tested on: respiratory complexes I, III, and IV (NADH oxidase activity); experiment: NADH oxidase activity; type: biochemical, housefly (Musca domestica); conditions: housefly mitochondria; compound added during NADH oxidation at final 40 nM
Summary of the method: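 Housefly crude mitochondria were prepared by homogenizing in 250 mM sucrose, 5.0 mM EDTA, 10 mM Tris-HCl (pH 7.5), then differential centrifugation, and permeabilized by freeze-thawing. Protein was 30 µg/mL in 150 mM KCl, 2.5 mM MgCl₂, 30 mM KPi (pH 7.4) at 30°C. The reaction was started with 150 µM NADH, and NADH oxidation was followed at 340 nm.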

Row | inhibition of NADH oxidase activity [2] | Structure (SMILES) | effect on reduction of cytochrome b hemes, in combination with myxothiazol [1] | displacement of FloMet bound to the Qi site (Qi site of complex III)
1 | – | CCCCCC[C@H]1C(=O)O[C@H](C)[C@H](NC(=O)c2cccc(NC=O)c2O)C(=O)O[C@@H](C)[C@@H]1OC(=O)CC(C)C [antimycin A] | suppression of the reduction of b hemes | displaced FloMet at low nano molar range
2 | almost no inhibition | CCc1nc2cc(C)c(Oc3ccc(OC(F)(F)F)cc3)cc2c(OC(=O)OC)c1C [FLO, 2-ethyl-3,7-dimethyl-6-[4-(trifluoromethoxy)phenoxy]quinolin-4-yl methyl carbonate] | – | –
